Measured values taken from ChEMBL document CHEMBL4680104, “Structure-Based Optimization of Small-Molecule Inhibitors for the β-Catenin/B-Cell Lymphoma 9 Protein-Protein Interaction” (J Med Chem, 2018).
Activity calls are given as the source filed them. No cut-off for these calls is given here.

Assays:
[1] = system: SW480; assay: Effect on E-cadherin-bound beta-catenin levels in human SW480 cells at 25 to 100 uM incubated for 24 hrs by Western blot analysis; assay type: functional, cell-based; settings: dose 25-100 µM
Procedure, shortened: (§1)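 SW480 cells at 1 × 10^6 cells/mL were treated with a range of inhibitor concentrations for 24 h. Cells were lysed in Tris/NaCl/NP-40/deoxycholate/SDS buffer with protease inhibitors. Lysates were run on 8% SDS-PAGE and blotted to nitrocellulose. Blots were probed overnight at 4 °C for total β-catenin (mostly the E-cadherin-bound pool), active β-catenin (dephosphorylated S37/T41), cyclin D1, c-myc and β-tubulin. Detection used infrared secondary antibodies. Duplicate.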

[2] = biological target: T1, beta-catenin-B-cell lymphoma 9 protein complex (Homo sapiens) (UniProt P35222+O00512); assay: Inhibition of protein interaction between full-length beta-catenin (unknown origin) / full-length BCL9 (unknown origin) in human HCT-116 cells incubated for 24 hrs by co-immunoprecipitation assay; assay type: cell-based
Procedure, shortened: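 Intact HCT116 cells at 1 × 10^6/mL were treated with a range of inhibitor concentrations for 24 h. They were then lysed in Tris pH 7.4/NaCl/NP-40/EDTA buffer with protease inhibitors and precleared on A/G agarose. Anti-β-catenin immunoprecipitation ran overnight at 4 °C, with A/G capture for 3 h and five washes. Samples were run on 8% SDS-PAGE and immunoblotted for BCL9 and E-cadherin.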

[3] = Drug level in human HCT-116 cells assessed as cell membrane bound compound level at 50 uM incubated for 6 hrs at 4 degC in presence of DMEM media with 10% FBS; assay type: ADME, cell membranes; settings: hct-116, 6 h
Procedure, shortened: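 Cells were incubated with 50 μM compound for 6 h in 5 mL DMEM with 10% FBS, at 37 °C or at 4 °C. Cell-bound compound was quantified by a previously described method and expressed as nmol per million cells. The 4 °C incubation was used to estimate binding to the cell membrane through nonspecific association.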

[4] = biological target: T1, beta-catenin-B-cell lymphoma 9 protein complex (Homo sapiens); assay: Inhibition of protein interaction between beta-catenin /BCL9 in human SW480 cells assessed as reduction in Wnt target genes by measuring c-Myc protein expression at 25 to 100 uM incubated for 24 hrs by Western blot analysis; assay type: cell-based; settings: dose 25-100 µM; procedure, shortened: as §1
[5] = Effect on HPRT mRNA expression in human SW480 cells at 50 uM incubated for 24 hrs by qPCR analysis relative to control; assay type: ADME, cell-based; settings: read-out: FC
Procedure, shortened: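 SW480 cells at 1 × 10^6/mL were treated with inhibitor for 24 h. Total RNA was extracted with TRIzol and cDNA made by first-strand synthesis. SYBR green qPCR used human HPRT primers, with CT values normalised to GAPDH as internal reference. Performed in triplicate.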

In the case of `Cl.Cl.O=C(Nc1ccc(O[C@@H]2CCNC2)c(-c2cccc(-c3nn[nH]n3)c2)c1)c1ccc(O[C@H]2CCNC2)c(-c2ccc(F)c(F)c2)c1`, the Activity [1] is reported as “inactive”, the inhibition [2] is reported as “Dose-dependent effect” and the Drug uptake [3] is reported as 77%. The inhibition [4] was “Active” and the fold induction at 50 µM [5] was 0.979.
